This is a sample that favours compounds with a hit; in the whole collection about 2.2% have one here.
Granule exo inh – lytic granule exocytosis inhibition | hit rate 0.66% among 360,000 | AID 651702 | TALL-104 LAMP-1 surface exposure, flow cytometry; cells stimulated with thapsigargin and PMA | inhibition, % at 10 µM;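 active means inhibition above about 55%, limit read from the data; inconclusive means no clear call, values can overlap the other calls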
CSN deneddyl inh – blocks human CSN-mediated cullin deneddylation | inhibition, % at 12.5 µM | hit rate 0.38% among 360,000 | Purified CSN, SCF-Nedd8-OG deneddylation, fluorescence polarization;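 active means pattern-corrected inhibition above about 35%, with an unprinted fluorescence ratio check between 0.5 and 1.5, limit read from the data, passing the limit was not always enough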
Target sequence (Q92905 whole entry, looked up, one chain of several): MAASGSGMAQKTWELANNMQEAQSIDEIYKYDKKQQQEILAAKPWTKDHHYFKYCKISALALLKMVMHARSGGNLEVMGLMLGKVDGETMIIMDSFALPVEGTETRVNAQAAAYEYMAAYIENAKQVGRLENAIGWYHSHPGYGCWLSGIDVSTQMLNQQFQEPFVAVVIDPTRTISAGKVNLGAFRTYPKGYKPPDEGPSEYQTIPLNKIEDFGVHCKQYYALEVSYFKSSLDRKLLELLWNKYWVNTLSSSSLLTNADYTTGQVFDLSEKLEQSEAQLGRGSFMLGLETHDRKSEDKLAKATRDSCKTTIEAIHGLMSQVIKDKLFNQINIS
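Assay system: HEK293T-derived human Csn5 enzyme; quantity: 0.24 nM enzyme; medium: Tris/NaCl/DTT buffer, pH 7.5; also added: substrate SCFSkp2-Nedd8OG, 10 nM; doses: 12.5 µM compound; schedule: 90 min reaction at room temperature; signal: FP; read-out: % inhibition of substrate cleavage by Csn5; benchmarks: substrate-only high control, full reaction low control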
HNF4A DNA FP – change in binding of human HNF4 alpha to DNA | AID 1224865 | activity change, % at 10 µM | hit rate 0.3% among 360,000 | HNF4a-FITC DNA binding, fluorescence polarization, 1 h; in the data active means activity change above about 30%, passing the limit was not always enough
Myeloid diff MLP – myeloid differentiation induction; ER-HoxA9 myeloid progenitors, lysozyme-GFP differentiation, flow cytometry; calls only at 10 µM; hit rate 1% among 360,000;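 active means normalized GFP-positive differentiation at or above the plate's own cutoff, the solvent-only control mean plus 3 SD; inconclusive means no clear call, values can overlap the other calls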;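 further: cells exposed to compound for four days before flow analysis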
Of the large screens only hits and unclear results are named; the others gave an inactive call; ! = not active in a repeat.

CCOc1ccccc1-n1c(SCC(=O)N2CCOCC2)nc2ccccc2c1=O	none
COCCn1c(-c2ccc(-c3ccc([N+](=O)[O-])cc3Br)o2)nc2c1c(=O)[nH]c(=O)n2CC(C)C	Myeloid diff MLP active
COc1ccc(CCNC(=O)COC(=O)C2CC2C)cc1OC (centres undefined)	none
O=c1oc2ccccc2n1CCn1c2ccccc2c2nc3ccccc3nc21	CSN deneddyl inh 52
COc1ccc(-c2n[nH]c(=S)n2-c2ccc(C)cc2C)cc1	HNF4A DNA FP 36.4
COc1cc(NC(=S)N2CCN(C/C=C/c3ccccc3)CC2)cc(OC)c1	Myeloid diff MLP active
CNC(=O)c1cc(C(=O)c2ccc(C(F)(F)F)cc2)c[nH]1	Myeloid diff MLP active
CCOC(=O)c1c(-c2ccc(C)o2)csc1NC(=O)CN1CCCCC1	none
COc1cccc2cc(C(=O)NNC(=O)c3ccc(Br)cc3)c(=O)oc12	CSN deneddyl inh 110
N#C/C(=C/C=C/c1ccccc1)C(=O)Nc1ccccc1	Myeloid diff MLP active
CC(=NNc1nc2ccccc2o1)c1cc2ccccc2cn1	Granule exo inh 101, Myeloid diff MLP inconclusive
CCCCNC(=O)N(O)C1N(/N=C/c2ccccc2OC)C(=S)SC1(C)C (centres undefined)	none
O=C(NCCC1=CCCCC1)C1CCC(=O)N(Cc2ccc(Cl)cc2)C1 (centres undefined)	Myeloid diff MLP active
COc1ccc(OCc2n(CC(=O)OC3CC(C)CCC3C(C)C)c3ccccc3[n+]2C)cc1 (centres undefined)	Granule exo inh 64
O=C(NCC(=O)N1CCN(Cc2c(F)cccc2Cl)CC1)c1cccc(Cl)c1	none
O=C(/C=C\c1ccc(-c2ccccc2)o1)c1ccccc1	Granule exo inh 86
CC(Oc1ccccc1Cl)C(=O)N(Cc1ccco1)C1CCS(=O)(=O)C1 (centres undefined)	HNF4A DNA FP 31.2
COc1ccc(C)cc1NC(=O)CCS(=O)(=O)c1ccc2c(c1)oc(=O)n2C	none
Cc1nn(CC(=O)OCC(=O)c2ccccc2)c(C)c1[N+](=O)[O-]	none
c1ccc(-c2nccc(-c3ccc(-n4cnc5ccccc54)cc3)n2)cc1	CSN deneddyl inh 73
COc1cccc(C(=O)NCCS(=O)(=O)NCc2ccccn2)c1	none
CSc1nnnn1CCn1nnnc1SC	CSN deneddyl inh 51
CCOC(=O)c1cccc(N/C=C/C(=O)c2ccc(OC)c(OC)c2)c1	CSN deneddyl inh 92
COc1ccc(S(=O)(=O)N(CC(=O)NC2CCCCC2)c2ccc(F)cc2)cc1	none
COc1cc(NC(=S)Nc2cccc(Cl)c2Cl)c(OC)cc1Cl	none
COc1ccc(CN2CCNC(=O)C2CC(=O)NCCc2nc(C)c(C)s2)cc1C (centres undefined)	none
C=CCC1(CC=C)CCCN1C(=O)C1CCC(=O)N(CCc2ccc(OC)cc2)C1 (centres undefined)	none
CC(=NNc1nc2ccccc2s1)c1ncccn1	Granule exo inh 102.3, Myeloid diff MLP inconclusive
CCC(=O)N1CCCc2cc(S(=O)(=O)N3CCN(c4ncccn4)CC3)ccc21	none
COc1ccc(CNC(=O)N2CCN(c3cccc(Cl)c3)CC2)cc1OC	none
COC(=O)c1ccc(N(CC(=O)NC2CCCCC2)C(=O)CNC(=O)c2ccco2)cc1	none
COc1ccc(/C=N/Nc2cc(N3CCCC3)nc(N3CCCC3)n2)cc1	Granule exo inh 72.5
Cc1nc2ccc(S(=O)(=O)NCC(=O)N3CCC(N4CCCCC4)CC3)cc2s1	none
C#CCOCCOCCOCCNc1nc(N2CCN(C(=O)[C@H](CCCCN)n3cc(CN)nn3)CC2)nc(N2CCN(C(=O)[C@H](CCCCN)n3cc(CN)nn3)CC2)n1	CSN deneddyl inh 39, HNF4A DNA FP 59
COc1ccc2c(c1)CCC1C2=NN(/C(C)=C\C(C)=O)C1c1ccc(F)cc1 (centres undefined)	HNF4A DNA FP 53
CCN1C/C(=C/c2cccc([N+](=O)[O-])c2)C(=O)/C(=C/c2cccc([N+](=O)[O-])c2)C1	Granule exo inh 64, Myeloid diff MLP inconclusive
CC(C)C(C)NC(=O)COn1nnc2ccc(S(=O)(=O)N3CCOCC3)cc21 (centres undefined)	none
CCCC(=O)NC(c1ccco1)c1cc([N+](=O)[O-])c2cccnc2c1O (centres undefined)	Myeloid diff MLP active
COc1cc(OC)cc(C(=O)NC(=S)Nc2ccc3c4c(cccc24)CC3)c1	Myeloid diff MLP active
O=C(Nc1nc2c(F)cccc2s1)C1CC1	none
CC(C)NC(=O)N(C)C[C@@H]1Oc2ccc(NC(=O)CCN3CCOCC3)cc2CC(=O)N([C@@H](C)CO)C[C@@H]1C	none
C(=Nc1cccc2c(N=Cc3ccco3)cccc12)c1ccco1	Granule exo inh 103
COc1cc(Cl)c(S(=O)(=O)NCCCn2ccnc2)cc1Cl	none
